Active and inactive are the calls of the source. The rule behind the calls is not given here.
How the values were obtained:
[1] = target: T1, Corticotropin-releasing factor receptor 1 (Homo sapiens, UniProt P34998); assay: Displacement of [125I]CRF from human CRF1 receptor expressed in CHO-K1 cells after 2 hrs by gamma counter; format: cell-based
T1 sequence (P34998 whole entry): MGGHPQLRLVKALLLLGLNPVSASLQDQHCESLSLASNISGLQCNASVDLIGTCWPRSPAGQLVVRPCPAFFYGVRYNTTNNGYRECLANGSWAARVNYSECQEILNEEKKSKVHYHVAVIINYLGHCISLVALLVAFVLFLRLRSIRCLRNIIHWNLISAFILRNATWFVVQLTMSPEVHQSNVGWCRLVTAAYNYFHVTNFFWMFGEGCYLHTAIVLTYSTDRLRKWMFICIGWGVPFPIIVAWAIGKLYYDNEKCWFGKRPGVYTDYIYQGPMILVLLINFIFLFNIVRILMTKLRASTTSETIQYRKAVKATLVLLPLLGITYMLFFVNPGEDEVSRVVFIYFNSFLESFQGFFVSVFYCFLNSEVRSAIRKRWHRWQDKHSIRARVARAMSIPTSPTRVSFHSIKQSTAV
Method in brief: (§1)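 Crude membranes came from CRF1-expressing CHO-K1 cells, homogenized in 50 mmol/l Tris–HCl with 10 mmol/l MgCl2, 2 mmol/l EDTA and aprotinin, then spun at 10,000 g. Membranes were incubated 2 h at room temperature with 0.5 nmol/l 125I human/rat CRF (added solution) and test compound (1–10000 nmol/l). Bound ligand was separated by centrifugation and washed with PBS/0.01% Triton X-100, then counted by γ-counter. Nonspecific binding was defined with 1 µmol/l unlabeled CRF. IC50 was taken from concentration–response curves.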

[2] = target: T1, Corticotropin-releasing factor receptor 1; assay: Antagonist activity at human CRF1 receptor expressed in CHO-K1 cells assessed as CRF-stimulated cAMP accumulation by enzyme immunoassay; format: functional, cell-based; conditions: read-out: EC50 (the source's name)
Method in brief: (§2)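 CHO-K1 cells expressing CRF1 were seeded at 1 × 10^4 cells/well and incubated overnight, then washed twice with F-12. They were preincubated 10 min at 37 °C in F-12 containing 1 mmol/l IBMX. Test compound (1–10000 nmol/l) and 10 nmol/l CRF (final concentration not stated) were added, followed by 15 min at 37 °C. Cells were chilled and cAMP measured by enzyme immunoassay after blank subtraction. IC50 was taken from concentration–response curves.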

[3] = target: T2, Corticotropin-releasing factor receptor 1 (Rattus norvegicus, UniProt P35353); assay: Displacement of [125I]CRF from rat CRF1 receptor expressed in CHO-K1 cells after 2 hrs by gamma counter; format: cell-based; conditions: in the assay text read “in brain membranes” for “expressed in CHO-K1 cells”; method in brief: as §1
T2 sequence (P35353 whole entry): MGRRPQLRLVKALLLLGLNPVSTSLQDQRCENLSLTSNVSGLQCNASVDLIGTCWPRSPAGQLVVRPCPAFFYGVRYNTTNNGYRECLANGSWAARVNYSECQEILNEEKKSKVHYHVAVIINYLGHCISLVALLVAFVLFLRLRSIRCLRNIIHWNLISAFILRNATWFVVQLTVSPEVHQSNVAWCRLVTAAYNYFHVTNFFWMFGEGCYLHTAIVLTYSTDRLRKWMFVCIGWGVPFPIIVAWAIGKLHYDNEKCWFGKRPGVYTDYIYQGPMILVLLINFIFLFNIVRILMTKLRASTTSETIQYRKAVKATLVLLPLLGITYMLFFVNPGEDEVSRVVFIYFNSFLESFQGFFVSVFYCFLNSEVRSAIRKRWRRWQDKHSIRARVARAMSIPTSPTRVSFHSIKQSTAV

[4] = target: T2, Corticotropin-releasing factor receptor 1; assay: Antagonist activity at rat CRF1 receptor expressed in CHO-K1 cells assessed as CRF-stimulated cAMP accumulation by enzyme immunoassay; format: functional, cell-based; method in brief: as §2
Rattus norvegicus [5] = assay: Anxiolytic activity against swin-stress-induced anxiety-like behavior in po dosed Sprague-Dawley rat assessed as increase in time spent in open arms after 1 hr by plus-maze test; format: functional, organism-based
Method in brief: (§3)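 Male Sprague-Dawley rats (230–280 g) received oral vehicle (0.5% MC) or compound 1 h before testing. They were forced to swim 120 s in 22 ± 2 °C water (25 cm deep) and dried. Each rat was placed at the maze centre facing a closed arm and video-tracked for 5 min. Time in and entries into open arms were scored. Non-stressed controls were included. Data are mean ± S.E., with n=16 per group. Dunnett test versus vehicle.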

[6] = AUC (infinity) in rat at 1 mg/kg, iv; format: ADME, organism-based; design: time infinity, dose 1 mg/kg, route intravenous; conditions: plasma
Method in brief: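 Fasted male rats given a single 1 mg/kg intravenous dose in saline with 30% HP-β-CD (w/v). Heparinized jugular-vein blood was drawn pre-dose and at 2, 5, 15 and 30 min and 1, 2, 3, 4, 8, 24, 48 and 72 h. Plasma was separated by centrifugation and stored at -70 °C. AUC was derived from the plasma concentration–time course.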

[7] = AUC (infinity) in rat at 1 mg/kg, po; format: ADME, organism-based; design: time infinity, dose 1 mg/kg, route oral; conditions: plasma
Method in brief: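 Fasted male rats dosed orally once at 1 mg/kg in saline with 0.5% MC (w/v). Heparinized jugular-vein blood was taken at 1, 2, 4, 6, 8, 24, 48 and 72 h. Plasma was obtained by centrifugation and kept at -70 °C. AUC came from the plasma concentration–time profile.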

[8] = Tmax in rat at 1 mg/kg, po; format: ADME, organism-based; design: dose 1 mg/kg, route oral; conditions: in vivo
Method in brief: (§4)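 Fasted male rats received a single 1 mg/kg dose, either iv in saline with 30% HP-β-CD or po in saline with 0.5% MC (n = 4 each). Jugular blood was taken by heparinized syringe (iv: 2 min–72 h; po: 1–72 h) and spun to plasma stored at −70 °C. AUC, Cmax, Tmax, T1/2, Vss and CL were derived from plasma concentration–time courses. F = dose-normalized AUCpo/AUCiv × 100.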

[9] = Total clearance in rat at 1 mg/kg, iv; format: ADME, organism-based; design: dose 1 mg/kg, route intravenous; conditions: in vivo; method in brief: as §4
[10] = Half life in rat at 1 mg/kg, iv; format: ADME, organism-based; design: dose 1 mg/kg, route intravenous; conditions: in vivo; method in brief: as §4
[11] = Half life in rat at 1 mg/kg, po; format: ADME, organism-based; design: dose 1 mg/kg, route oral; conditions: in vivo; method in brief: as §4
[12] = Volume of distribution at steady state in rat at 1 mg/kg, iv; format: ADME, organism-based; design: dose 1 mg/kg, route intravenous; conditions: in vivo, read-out: Vdss; method in brief: as §4
[13] = Oral bioavailability in rat at 1 mg/kg; format: ADME, organism-based; conditions: in vivo; method in brief: as §4
Rattus norvegicus [14] = assay: Anxiolytic activity against swin-stress-induced anxiety-like behavior in Sprague-Dawley rat assessed as increase in time spent in open arms at 10 mg/kg, po after 1 hr by plus-maze test; format: functional, organism-based; design: dose 10 mg/kg; method in brief: as §3
[15] = Cmax in rat at 1 mg/kg, po; conditions: in vivo
Rattus norvegicus [16] = assay: Anxiolytic activity against swin-stress-induced anxiety-like behavior in Sprague-Dawley rat assessed as increase in time spent in open arms at 3 mg/kg, po after 1 hr by plus-maze test; format: functional, organism-based; design: dose 3 mg/kg; method in brief: as §3

IC50 [1] [nM] | IC50 [2] [nM] | Structure (SMILES) | other results
3.8 | 1.2 | CCC(CC)c1cc(C)n2nc(-c3ccc(OC)cc3Cl)n(C)c(=O)c12 | –
4.6 | 0.7 | CCC(CC)c1cc(C)n2nc(-c3ccc(OC)cc3Cl)n(CC)c(=O)c12 | –
19.2 | 5.1 | CCC(CC)c1cc(C)n2nc(-c3ccc(OC)cc3C)n(C(C)C)c(=O)c12 | –
311 | – | CCC(CC)c1nc(C)c2nc(-c3ccc(OC)cc3C)c(C)cn12 | –
2 | 0.6 | CCC(CC)c1cc(C)n2nc(-c3c(C)cc(OC)cc3C)n(C)c(=O)c12 | –
4.9 | 1.1 | CCC(C)c1cc(C)n2nc(-c3ccc(OC)cc3Cl)n(C)c(=O)c12 (centres undefined) | –
9.7 | 1.2 | CCC(CC)c1cc(C)n2nc(-c3ccc(OC)cc3C)n(CC)c(=O)c12 | –
11.6 | 1.8 | CCC(CC)c1cc(C)n2nc(-c3ccc(C)cc3C)c(C)cc12 | –
8.6 | 17.2 | CCC(CC)c1cc(C)n2nc(-c3cnc(OC)cc3C)n(C)c(=O)c12 | –
81.2 | 36.5 | CCC(C)c1cc(C)n2nc(-c3ccc(N(C)C)nc3C)n(C)c(=O)c12 (centres undefined) | –
8.9 | 1.9 | CCc1cc(OC)c(OC)cc1-c1nn2c(C)cc(C(CC)CC)c2cc1C | –
111 | 47.2 | CCC(CC)c1cc(C)n2nc(-c3ccc(OC)cc3C)n(CC(C)C)c(=O)c12 | –
13.1 | 4.5 | COc1cc(C)c(-c2nn3c(C)cc(C(C)C)c3c(=O)n2C)c(C)c1 | –
4.4 | 3.5 | CCC(CC)c1cc(C)n2nc(-c3ccc(OC)cc3Cl)n(CCO)c(=O)c12 | –
8.7 | 7.4 | COc1ccc(-c2nn3c(C)cc(C(C)C)c3c(=O)n2C)c(Cl)c1 | –
16.6 | 3.3 | CCC(CC)c1cc(C)n2nc(-c3cc(C)c(C)cc3C)c(C)cc12 | –
13.4 | 6.9 | CCOc1ccc(-c2nn3c(C)cc(C(CC)CC)c3cc2C)c(CC)c1 | –
149 | 688 | CCC(CC)c1cc(C)n2nc(-c3ccc(OC)cc3C)[nH]c(=O)c12 | –

IC50 [1] [nM] | IC50 [2] [nM] | Structure (SMILES) | other results
131 | – | Cc1nc(N(C)C)ccc1-c1nn2c(C)cc(C(C)C)c2c(=O)n1C | –
5.7 | 3.7 | CCC(CC)c1cc(C)n2nc(-c3ccc(OC)cc3C)n(C3CC3)c(=O)c12 | –
3.3 | 5 | CCC(CC)c1cc(C)n2nc(-c3ccc(OC)cc3C)n(CC3CC3)c(=O)c12 | –
7.8 | 5.5 | CCC(CC)c1cc(C)n2nc(-c3ccc(N(C)C)nc3C)n(C)c(=O)c12 | –
– | 3.2 | CCC(CC)c1cc(C)n2nc(-c3cnc(OC(F)F)cc3C)n(C)c(=O)c12 | IC50 [3]: 8.4 nM; EC50 [4]: 2.6 nM; Activity (Rattus norvegicus [5]): Dose-dependent effect; AUC(0-inf) [6]: 518 ng·h/mL; AUC(0-inf) [7]: 70.2 ng·h/mL; Tmax [8]: 1 h; clearance [9]: 34.7 mL/min/kg; half-life [10]: 4.3 h; half-life [11]: 2.4 h; Vd [12]: 2.95 L/kg; bioavailability [13]: 13.5%; Activity (Rattus norvegicus [14]): Active; Cmax [15]: 21.5 ng/mL
4.2 | 3.5 | CCC(C)c1cc(C)n2nc(-c3c(C)cc(OC)cc3C)n(C)c(=O)c12 (centres undefined) | –
14.3 | 4 | CCC(CC)c1cc(C)n2nc(-c3ccc(OC)cc3Cl)[nH]c(=O)c12 | –
122 | 566 | CCC(CC)c1nc(C)n2nc(-c3ccc(OC)cc3C)c(C)cc12 | –
5 | 2.4 | CCC(C)c1cc(C)n2nc(-c3ccc(OC)cc3C)n(C)c(=O)c12 (centres undefined) | –
2.6 | 1.7 | CCC(CC)c1cc(C)n2nc(-c3ccc(OC)cc3C)n(C)c(=O)c12 | –
7.4 | 11.5 | CCC(CC)c1cc(C)n2nc(-c3cnc(N(C)C)cc3C)c(C)cc12 | –
5.9 | 1 | CCC(CC)c1cc(C)n2nc(-c3ccc(OC)cc3Cl)n(C3CC3)c(=O)c12 | –
– | 4.9 | CCC(CC)c1cc(C)n2nc(-c3ccc(OC)cc3C)c(C)cc12 | Activity (Rattus norvegicus [16]): Active
3.8 | 1.1 | CCC(CC)c1cc(C)n2nc(-c3ccc(OC)nc3C)n(C)c(=O)c12 | –
4.5 | 0.3 | CCC(CC)c1cc(C)n2nc(-c3ccc(OC(F)F)nc3C)n(C)c(=O)c12 | –
18.3 | 2.5 | CCC(CC)c1cc(C)n2nc(-c3cc4c(cc3C)OCO4)c(C)cc12 | –
– | 4.2 | CCC(CC)c1cc(C)n2nc(-c3ccc(OC)cc3C)n(CCO)c(=O)c12 | –

Source: ChEMBL document CHEMBL1938359, “Pyrrolo[1,2-b]pyridazines, pyrrolo[2,1-f]triazin-4(3H)-ones, and related compounds as novel corticotropin-releasing factor 1 (CRF₁) receptor antagonists” (Bioorg Med Chem, 2012)
